Measurements from ChEMBL document CHEMBL3232897, “Synthesis, antiproliferative and antibacterial activity of new amides of salinomycin” (Bioorg Med Chem Lett, 2014).
In brackets after ≈: the same amount, converted by molar mass. Blank lines part the entries; values can stand above or below the molecule they belong to.

How the values were obtained:
[1] = Selectivity index, ratio of IC50 for mouse BALB/3T3 cells to IC50 for human LoVo/DX cells; type: functional
Outline: (§1)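 Selectivity index is the IC50 in normal murine embryonic fibroblasts (BALB/3T3) divided by the IC50 in the respective cancer line (HL-60, HL-60/vinc, LoVo or LoVo/DX). Each IC50 is the concentration giving 50% growth inhibition. SI >1.0 is taken as favourable.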

HL-60 [2] = assay: Resistance index, ratio of IC50 for human HL60/Vinc cells to IC50 for human HL60 cells; type: functional
Outline: (§2)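 Index of resistance is the IC50 in the resistant subline (HL-60/vinc or LoVo/DX) divided by the IC50 in its parental line (HL-60 or LoVo). Each IC50 is the concentration giving 50% growth inhibition. Bands are 0–2 sensitive, 2–10 moderate, above 10 strongly resistant.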

[3] = Selectivity index, ratio of IC50 for mouse BALB/3T3 cells to IC50 for human HL60/Vinc cells; type: functional; outline: as §1
HL-60 [4] = assay: Antiproliferative activity against human HL60 cells; type: functional, cell-based
Outline: (§3)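 IC50 is the concentration giving 50% growth inhibition, reported as mean with SD. HL-60/vinc and LoVo/DX are drug-resistant (MDR) sublines of HL-60 and LoVo. BALB/3T3 is a normal murine embryonic fibroblast line.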

LoVo [5] = assay: Resistance index, ratio of IC50 for human LoVo/DX cells to IC50 for human LoVo cells; type: functional; outline: as §2
[6] = Antiproliferative activity against human LoVo/DX cells; type: functional, cell-based; outline: as §3
HL-60 [7] = assay: Selectivity index, ratio of IC50 for mouse BALB/3T3 cells to IC50 for human HL60 cells; type: functional; outline: as §1
[8] = Antiproliferative activity against human HL60/Vinc cells; type: functional, cell-based; outline: as §3
LoVo [9] = assay: Selectivity index, ratio of IC50 for mouse BALB/3T3 cells to IC50 for human LoVo cells; type: functional; outline: as §1
BALB/3T3 = assay: Antiproliferative activity mouse BALB/3T3 cells; type: cell-based; outline: as §3
LoVo [10] = assay: Antiproliferative activity against human LoVo cells; type: functional, cell-based; outline: as §3
Staphylococcus aureus [11] = assay: Antibacterial activity against Staphylococcus aureus ATCC 25923; type: functional
Staphylococcus aureus [12] = assay: Antibacterial activity against Staphylococcus aureus ATCC 29213; type: functional
Staphylococcus aureus [13] = assay: Antibacterial activity against Staphylococcus aureus ATCC 6538; type: functional
Staphylococcus aureus [14] = assay: Antibacterial activity against Staphylococcus aureus NCTC 4163; type: functional
[15] = test system: Staphylococcus epidermidis; assay: Antibacterial activity against methicillin-resistant Staphylococcus epidermidis 468/11; type: functional
Outline: (§4)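 In vitro antibacterial test on Staphylococcus strains, including MRSE clinical isolates. Read-outs were growth inhibition zone (mm) and MIC (µg/ml). Ciprofloxacin was the reference antibiotic.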

[16] = test system: Staphylococcus epidermidis; assay: Antibacterial activity against methicillin-resistant Staphylococcus epidermidis 460/11; type: functional; outline: as §4
[17] = test system: Staphylococcus epidermidis; assay: Antibacterial activity against methicillin-resistant Staphylococcus epidermidis 488/11; type: functional; outline: as §4
[18] = test system: Staphylococcus epidermidis; assay: Antibacterial activity against methicillin-resistant Staphylococcus epidermidis 461/11; type: functional; outline: as §4
[19] = test system: Staphylococcus epidermidis; assay: Antibacterial activity against methicillin-resistant Staphylococcus epidermidis 489/11; type: functional; outline: as §4
[20] = test system: Staphylococcus epidermidis; assay: Antibacterial activity against methicillin-resistant Staphylococcus epidermidis 459/11; type: functional; outline: as §4
[21] = test system: Staphylococcus epidermidis; assay: Antibacterial activity against methicillin-resistant Staphylococcus epidermidis 466/11; type: functional; outline: as §4
[22] = test system: Staphylococcus epidermidis; assay: Antibacterial activity against methicillin-resistant Staphylococcus epidermidis 469/11; type: functional; outline: as §4
[23] = test system: Staphylococcus epidermidis; assay: Antibacterial activity against methicillin-resistant Staphylococcus epidermidis 467/11; type: functional; outline: as §4
[24] = test system: Staphylococcus epidermidis; assay: Antibacterial activity against Staphylococcus epidermidis ATCC 35984; type: functional; outline: as §4
[25] = test system: Staphylococcus epidermidis; assay: Antibacterial activity against Staphylococcus epidermidis ATCC 12228; type: functional; outline: as §4
[26] = test system: Staphylococcus epidermidis; assay: Antibacterial activity against methicillin-resistant Staphylococcus epidermidis 470/11; type: functional; outline: as §4

IC50 (HL-60 [4]): 2.7 µM
IC50 (LoVo [10]): 10.7 µM
Compound: CC[C@@H](C(=O)[C@@H](C)[C@@H](O)[C@H](C)[C@@H]1O[C@@H]([C@@H](CC)C(=O)NCCCCNC(=O)[C@H](CC)[C@H]2CC[C@H](C)[C@H]([C@@H](C)[C@H](O)[C@H](C)C(=O)[C@H](CC)[C@H]3O[C@]4(C=C[C@@H](O)[C@]5(CC[C@@](C)([C@H]6CC[C@](O)(CC)[C@H](C)O6)O5)O4)[C@H](C)C[C@@H]3C)O2)CC[C@@H]1C)[C@H]1O[C@]2(C=C[C@@H](O)[C@]3(CC[C@@](C)([C@H]4CC[C@](O)(CC)[C@H](C)O4)O3)O2)[C@H](C)C[C@@H]1C
Ratio IC50 [1]: 5.13
Ratio IC50 (HL-60 [2]): 4.95
Ratio IC50 [3]: 1.47
Ratio IC50 (LoVo [5]): 0.36
IC50 [6]: 3.9 µM
Ratio IC50 (HL-60 [7]): 7.28
IC50 [8]: 13.5 µM
Ratio IC50 (LoVo [9]): 1.85
IC50 (BALB/3T3): 19.8 µM

Compound: CC[C@@H](C(=O)[C@@H](C)[C@@H](O)[C@H](C)[C@@H]1O[C@@H]([C@@H](CC)C(=O)NCCOCCO)CC[C@@H]1C)[C@H]1O[C@]2(C=C[C@@H](O)[C@]3(CC[C@@](C)([C@H]4CC[C@](O)(CC)[C@H](C)O4)O3)O2)[C@H](C)C[C@@H]1C
Ratio IC50 [1]: 2.76
MIC (Staphylococcus aureus [11]): 32 µg/mL (≈ 38.2 µM)
MIC (Staphylococcus aureus [12]): 64 µg/mL (≈ 76.4 µM)
MIC (Staphylococcus aureus [13]): 32 µg/mL (≈ 38.2 µM)
MIC (Staphylococcus aureus [14]): 32 µg/mL (≈ 38.2 µM)
Ratio IC50 (HL-60 [2]): 1.74
MIC [15]: 64 µg/mL (≈ 76.4 µM)
MIC [16]: 64 µg/mL (≈ 76.4 µM)
Ratio IC50 [3]: 1.28
IC50 (HL-60 [4]): 17.8 µM
MIC [17]: 64 µg/mL (≈ 76.4 µM)
MIC [18]: 64 µg/mL (≈ 76.4 µM)
MIC [19]: 64 µg/mL (≈ 76.4 µM)
Ratio IC50 (LoVo [5]): 0.39
MIC [20]: 32 µg/mL (≈ 38.2 µM)
MIC [21]: 64 µg/mL (≈ 76.4 µM)
MIC [22]: 64 µg/mL (≈ 76.4 µM)
IC50 [6]: 14.3 µM
Ratio IC50 (HL-60 [7]): 2.22
IC50 [8]: 30.9 µM
Ratio IC50 (LoVo [9]): 1.08
IC50 (BALB/3T3): 39.4 µM
IC50 (LoVo [10]): 36.7 µM
MIC [23]: 32 µg/mL (≈ 38.2 µM)
MIC [24]: 64 µg/mL (≈ 76.4 µM)
MIC [25]: 64 µg/mL (≈ 76.4 µM)
MIC [26]: 64 µg/mL (≈ 76.4 µM)

IC50 (HL-60 [4]): 2.8 µM
IC50 (LoVo [10]): 3.9 µM
Compound: CC[C@@H](C(=O)[C@@H](C)[C@@H](O)[C@H](C)[C@@H]1O[C@@H]([C@@H](CC)C(=O)NCCc2ccc(O)c(O)c2)CC[C@@H]1C)[C@H]1O[C@]2(C=C[C@@H](O)[C@]3(CC[C@@](C)([C@H]4CC[C@](O)(CC)[C@H](C)O4)O3)O2)[C@H](C)C[C@@H]1C
Ratio IC50 [1]: 1.34
Ratio IC50 (HL-60 [2]): 2.48
Ratio IC50 [3]: 0.83
Ratio IC50 (LoVo [5]): 1.1
IC50 [6]: 4.3 µM
Ratio IC50 (HL-60 [7]): 2.05
IC50 [8]: 6.9 µM
Ratio IC50 (LoVo [9]): 1.47
IC50 (BALB/3T3): 5.7 µM

Compound: CC[C@@H](C(=O)[C@@H](C)[C@@H](O)[C@H](C)[C@@H]1O[C@@H]([C@@H](CC)C(=O)NCCc2ccc(F)cc2)CC[C@@H]1C)[C@H]1O[C@]2(C=C[C@@H](O)[C@]3(CC[C@@](C)([C@H]4CC[C@](O)(CC)[C@H](C)O4)O3)O2)[C@H](C)C[C@@H]1C
Ratio IC50 [1]: 19.57
Ratio IC50 (HL-60 [2]): 2.98
Ratio IC50 [3]: 6.8
IC50 (HL-60 [4]): 2.3 µM
Ratio IC50 (LoVo [5]): 0.57
IC50 [6]: 2.3 µM
Ratio IC50 (HL-60 [7]): 20.27
IC50 [8]: 6.7 µM
Ratio IC50 (LoVo [9]): 11.2
IC50 (BALB/3T3): 45.8 µM
IC50 (LoVo [10]): 4.1 µM

Compound: CC[C@@H](C(=O)[C@@H](C)[C@@H](O)[C@H](C)[C@@H]1O[C@@H]([C@@H](CC)C(=O)O)CC[C@@H]1C)[C@H]1O[C@]2(C=C[C@@H](O)[C@]3(CC[C@@](C)([C@H]4CC[C@](O)(CC)[C@H](C)O4)O3)O2)[C@H](C)C[C@@H]1C [SALINOMYCIN]
Ratio IC50 [1]: 26.08
MIC (Staphylococcus aureus [11]): 2 µg/mL (≈ 2.66 µM)
MIC (Staphylococcus aureus [12]): 4 µg/mL (≈ 5.33 µM)
MIC (Staphylococcus aureus [13]): 2 µg/mL (≈ 2.66 µM)
MIC (Staphylococcus aureus [14]): 2 µg/mL (≈ 2.66 µM)
Ratio IC50 (HL-60 [2]): 4.05
MIC [15]: 8 µg/mL (≈ 10.7 µM)
MIC [16]: 16 µg/mL (≈ 21.3 µM)
Ratio IC50 [3]: 5.45
IC50 (HL-60 [4]): 1.2 µM
MIC [17]: 16 µg/mL (≈ 21.3 µM)
MIC [18]: 16 µg/mL (≈ 21.3 µM)
MIC [19]: 16 µg/mL (≈ 21.3 µM)
Ratio IC50 (LoVo [5]): 0.65
MIC [20]: 16 µg/mL (≈ 21.3 µM)
MIC [21]: 8 µg/mL (≈ 10.7 µM)
MIC [22]: 16 µg/mL (≈ 21.3 µM)
IC50 [6]: 1 µM
Ratio IC50 (HL-60 [7]): 22.07
IC50 [8]: 4.7 µM
Ratio IC50 (LoVo [9]): 16.88
IC50 (BALB/3T3): 25.8 µM
IC50 (LoVo [10]): 1.5 µM
MIC [23]: 16 µg/mL (≈ 21.3 µM)
MIC [24]: 2 µg/mL (≈ 2.66 µM)
MIC [25]: 2 µg/mL (≈ 2.66 µM)
MIC [26]: 16 µg/mL (≈ 21.3 µM)
